Compound activity: PubChem BioAssay, several laboratories
This is a sample that favours compounds with a hit; in the whole collection about 1.9% have one here.
RanGTP-Imp inh – inhibitors of RanGTP-importin-beta interaction, primary screen, biochemical, FRET, CFP-Ran, YFP-importin-beta, homogeneous. AID 2216. cell-free CFP-Ran/YFP-importin-beta FRET ratio. actives 1.1% (n = 300,000). inhibition, % (no concentration beside the values);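 active = more than half of the replicate wells show a fall in the fluorescence ratio signal beyond about 16%, limit read from the data, passing the limit was not always enough; inconclusive = exactly half of the replicate wells pass the set limit; inactive = fewer than half of replicates pass the limit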
Runt-SMMHC FRET – inhibitors of human RUNX1 Runt domain binding to CBFb-SMMHC. Q01196+Q13951. Cerulean-Runt/Venus-CBFb-SMMHC FRET ratio 530/480, 1 h. inhibition, % at 20 µM. actives 0.74% (n = 220,000). AID 1434;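 active = mean inhibition across duplicate retests at 20 µM reaching about 50%, limit read from the data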;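 also: inhibitors lower the FRET ratio by blocking Runt binding to CBFb-SMMHC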
Target sequence (Q01196 whole entry, looked up, the tested form may be a part): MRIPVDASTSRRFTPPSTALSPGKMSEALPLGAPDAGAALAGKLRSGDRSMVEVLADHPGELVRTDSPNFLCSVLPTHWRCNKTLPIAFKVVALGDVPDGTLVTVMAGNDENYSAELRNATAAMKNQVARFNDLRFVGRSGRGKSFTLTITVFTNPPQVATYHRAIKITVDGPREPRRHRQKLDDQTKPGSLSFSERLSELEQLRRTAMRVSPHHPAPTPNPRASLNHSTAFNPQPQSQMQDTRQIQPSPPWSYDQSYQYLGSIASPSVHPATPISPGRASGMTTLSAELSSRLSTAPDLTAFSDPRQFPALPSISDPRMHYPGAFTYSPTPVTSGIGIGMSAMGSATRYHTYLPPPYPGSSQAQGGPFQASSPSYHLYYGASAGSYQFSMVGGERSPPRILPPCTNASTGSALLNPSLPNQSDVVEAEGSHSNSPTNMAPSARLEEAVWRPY
Target sequence (Q13951 whole entry, looked up, the tested form may be a part): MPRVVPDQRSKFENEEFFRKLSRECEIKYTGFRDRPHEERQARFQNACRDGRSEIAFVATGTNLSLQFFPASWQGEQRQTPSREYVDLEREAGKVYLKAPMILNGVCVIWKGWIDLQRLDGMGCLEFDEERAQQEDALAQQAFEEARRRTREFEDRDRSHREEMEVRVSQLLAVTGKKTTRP
Hck-Nef inh – human Hck-Nef kinase inhibition; actives 0.68% (n = 220,000); Recombinant Hck-YEEI plus Nef, Z-Lyte FRET kinase assay; inhibition, % at 20 µM; P08631;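 active = Hck-Nef kinase inhibition above about 50%, limit read from the data; inactive = inhibition below that limit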
Runt-CBFb FRET – blocks binding of human RUNX1 Runt domain to CBFb; Cerulean-Runt/Venus-CBFb FRET ratio 530/480, 1 h; Q01196+Q13951; actives 0.46% (n = 220,000); AID 1496; inhibition, % at 20 µM;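 active = inhibition over about 50% at 20 µM in the single-dose screen, limit read from the data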
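Measured by: fluorescence energy transfer, 422 nm excitation, 530/480 nm emission; test system: Cerulean-tagged RUNX1 Runt domain (FRET donor) fusion protein; buffer or medium: Tris pH 7.5 buffer with BSA; compound: one dose, 20 µM compound, 1% DMSO; times: two 1 h room-temperature incubations shielded from light; benchmarks: unlabeled CBFb 5 µM, positive control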
Runt-CBFb TRFRET – inhibitors of human RUNX1 Runt domain binding to CBFb; inhibition, % at 20 µM; actives 20% (n = 480); shares compounds with Runt-CBFb FRET; TR-FRET RUNX1 Runt domain-CBFb binding; in the data active = inhibition above about 40%
YIC counter – counter-screen for RanGTP-importin-beta inhibitors: YIC FRET probe | shares compounds with RanGTP-Imp inh | Purified YIC probe, intramolecular FRET ratio YFP/CFP | IC50, µM | actives 40% (n = 1,000);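 active = fitted half-maximal inhibitory concentration no more than tenfold above the top dose tested; inconclusive = flat fit with 30 to 70% activity, or poor fit; inactive = half-maximal concentration beyond tenfold above the top dose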
Hits are given with their value; n = inactive; u = inconclusive; x = not tested or not shown.

SMILES | RanGTP-Imp inh | Runt-SMMHC FRET | Hck-Nef inh | Runt-CBFb FRET | others
Cc1ccc(CN2C3CCCC2CC(NC(=O)Nc2cccc(F)c2)C3)cc1 (configuration not stated) | n | n | n | n
CCN(CC)c1ccc(/C=N/c2sc3c(c2C#N)C2CCN3CC2)c(O)c1 | x | n | n | n
CCCNC(=O)c1c(N)n(Cc2ccco2)c2nc3ccccc3nc12 | 93 | 59 | n | 52 | Runt-CBFb TRFRET=n
COC(=O)C1=C(c2cccc(OC)c2OC)C[C@@H]2CC[C@H]1N2C(=O)NC1CC1 | n | x | x | x
O=S1(=O)CC2(N3CCOCC3)CCCCCCC21 (configuration not stated) | u | n | n | 80 | Runt-CBFb TRFRET=n
Cc1c(CC(=O)N2C[C@H]3C[C@@H](C2)c2cccc(=O)n2C3)c(=O)oc2cc(O)c(Cl)cc12 | 75 | x | x | x
COc1ccc(CCNCc2ccccc2)cc1 | n | x | x | x
C[C@H]1CC[C@@H]2[C@@H](C)[C@H]3[C@H](C[C@H]4[C@@H]5CC=C6C[C@@H](O[C@@H]7O[C@H](CO)[C@H](O)[C@H](O[C@@H]8O[C@H](CO)[C@@H](O)[C@H](O)[C@H]8O)[C@H]7O[C@@H]7O[C@@H](C)[C@H](O)[C@@H](O)[C@H]7O)CC[C@]6(C)[C@H]5CC[C@]34C)N2C1 | 17 | n | n | n
COCCOC(=O)c1c(N)n(Cc2ccc(OC)cc2)c2nc3ccccc3nc12 | n | 105 | n | 52 | Runt-CBFb TRFRET=n
CCOC(=O)c1c(N)n(CCCOC(=O)c2ccco2)c2nc3ccccc3nc12 | 23 | 116 | n | 72 | Runt-CBFb TRFRET=n;YIC counter=24
CCCCCn1c(=O)c(C(=O)NCc2ccco2)c(O)c2ccccc21 | n | n | n | n
Cc1cccc(C)c1OC(=O)Cc1ccccc1 | n | n | n | n
CCc1ccc(N2C(=O)NC(=O)/C(=C\c3cc(C)n(-c4cc(C(=O)O)cc(C(=O)O)c4)c3C)C2=O)cc1 | 19 | x | x | x | YIC counter=n
Cc1c(C)c2cc(Cl)c(OCC(=O)N3C[C@H]4C[C@@H](C3)c3cccc(=O)n3C4)cc2oc1=O | n | x | x | x
C[C@]12CC[C@@H]3c4ccc(O)c(O)c4CC[C@H]3[C@@H]1CC[C@@H]2O | u | 66 | x | 54 | Runt-CBFb TRFRET=52
Cn1c(O)c(/C=N/N2CCCCC2)c(=O)[nH]c1=O | n | n | n | n
Nc1ccccc1C(=O)OC1CSC1 | n | n | n | n
Cc1c(OC(=O)N(C)C)ccc2c1O/C(=C\c1ccco1)C2=O | 30 | x | x | x | YIC counter=12
Cc1c(CC(=O)N2C[C@H]3C[C@@H](C2)c2cccc(=O)n2C3)c(=O)oc2c(C)c(O)ccc12 | 71 | x | x | x
O=C(NCCO)c1nsnc1NCCCl | n | n | n | 56 | Runt-CBFb TRFRET=n
Cc1cc(/C=C2\C(=O)NC(=O)N(c3ccc(F)cc3)C2=O)c(C)n1-c1ccc(C(=O)O)cc1 | 18 | n | n | n | YIC counter=n
O=C(O)C(Cc1cnc[nH]1)NS(=O)(=O)c1ccc(Cl)cc1 (configuration not stated) | n | n | n | n
ClCCNc1nc2ccc(Cl)cc2[nH]1 | n | n | n | n
O=c1[nH]c(=O)n(-c2cccc3ccccc23)c(O)c1/C=N/N1CCCCC1 | n | n | n | n
O=C(O)CCn1cc(C=C2C(=O)NC(=S)NC2=O)c(-c2cc3ccccc3oc2=O)n1 | n | n | n | n
SMILES | RanGTP-Imp inh | Runt-SMMHC FRET | Hck-Nef inh | Runt-CBFb FRET | others
O=C(N/N=C/c1c(O)n(-c2ccccc2)c(=S)[nH]c1=O)c1ccccc1 | n | n | n | n
CC(C)OC1CCCC(O)C1CC(=O)O (configuration not stated) | u | n | n | n
CC(C)CCN1CCN(Cc2c(F)cccc2Cl)CC1CCO (configuration not stated) | n | n | n | n
Cc1ccccc1-n1c(O)c(/C=N/NC(=O)c2ccccc2O)c(=O)[nH]c1=S | n | 59 | n | n
O=C(N/N=C/c1c(O)n(C2CC2)c(=S)[nH]c1=O)c1ccccc1O | n | 73 | n | n
COCCCn1c(N)c(C(=O)OCCOC)c2nc3ccccc3nc21 | u | 116 | n | 81 | Runt-CBFb TRFRET=n
CCOC(=O)c1c(C)n(CCOC)c2ccc(O)cc12 | n | n | n | n
Cc1sc2nc(COC(=O)Cc3ccccc3)[nH]c(=O)c2c1C | 20 | n | n | n | YIC counter=n
